Source: ChEMBL document CHEMBL4425104, “Structure-Based Design of Potent Nicotinamide Phosphoribosyltransferase Inhibitors with Promising in Vitro and in Vivo Antitumor Activities” (J Med Chem, 2016)

Key:
NCI-H1975 = assay: Cytotoxicity against human NCI-H1975 cells assessed as cell growth inhibition after 72 hrs by CCK-8 assay; assay type: functional; details: NCI-H1975, 72 h
Summary of the method: (§1)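 HeLa, MCF7, H1975, U937 and MDA-MB-231 kept in RPMI or DMEM with 10% FBS and 1% pen/strep at 37 °C, 5% CO2. Seeded at 400-800 cells/well in 384-well format, exposed to a concentration series or solvent control for 72 h. CCK-8 added, absorbance read at 450 nm, IC50 fitted from dose-response curves.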

U-937 = assay: Cytotoxicity against human U937 cells assessed as cell growth inhibition after 72 hrs by CCK-8 assay; assay type: functional; details: U-937, 72 h; summary of the method: as §1
HeLa = assay: Cytotoxicity against human HeLa cells assessed as cell growth inhibition after 72 hrs by CCK-8 assay; assay type: functional; summary of the method: as §1
MCF7 = assay: Cytotoxicity against human MCF7 cells assessed as cell growth inhibition after 72 hrs by CCK-8 assay; assay type: functional; details: MCF7, 72 h; summary of the method: as §1
[1] = biological target: T1, Nicotinamide phosphoribosyltransferase (Homo sapiens, UniProt P43490); assay: Inhibition of recombinant NAMPT (unknown origin) using nicotinamide as substrate measured every 5 mins for 30 mins in presence of recombinant NMNAT1
T1 sequence (P43490 whole entry): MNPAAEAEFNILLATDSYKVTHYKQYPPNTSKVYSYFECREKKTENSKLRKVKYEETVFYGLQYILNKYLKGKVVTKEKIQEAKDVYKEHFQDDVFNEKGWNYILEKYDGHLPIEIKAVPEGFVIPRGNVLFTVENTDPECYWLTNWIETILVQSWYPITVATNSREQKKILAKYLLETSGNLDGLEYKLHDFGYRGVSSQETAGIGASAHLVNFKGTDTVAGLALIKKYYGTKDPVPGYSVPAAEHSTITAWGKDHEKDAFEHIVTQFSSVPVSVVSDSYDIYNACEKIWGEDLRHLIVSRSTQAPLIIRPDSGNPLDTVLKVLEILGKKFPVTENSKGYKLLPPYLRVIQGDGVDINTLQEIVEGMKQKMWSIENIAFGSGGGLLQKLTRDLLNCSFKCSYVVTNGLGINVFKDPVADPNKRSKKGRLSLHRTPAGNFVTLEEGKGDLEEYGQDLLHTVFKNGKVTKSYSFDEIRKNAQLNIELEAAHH

MDA-MB-231 [2] = assay: Cytotoxicity against human MDA-MB-231 cells assessed as cell growth inhibition after 72 hrs by CCK-8 assay; assay type: functional; details: MDA-MB-231, 72 h; summary of the method: as §1
[3] = Half life in Sprague-Dawley rat at 5 mg/kg, iv by LC-MS analysis; assay type: ADME, organism-based; details: in vivo
[4] = Tmax in Sprague-Dawley rat at 25 mg/kg, po by LC-MS analysis; assay type: ADME, organism-based; details: in vivo
[5] = Toxicity in nude SCID mouse assessed as mortality at 15 mg/kg, iv qd administered 4 days per week for 4 weeks; assay type: organism-based; details: in vivo
Summary of the method: (§2)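 Female SCID nude mice (6 weeks) bearing MDA-MB-231 orthotopic tumours (1 × 10^6 cells in lower left mammary fat pad). Randomised at tumour volume 100–300 mm3 into vehicle or treatment groups (n = 5). Dosing 15 mg/kg i.v., 4 days a week. Vehicle elsewhere given as 2% DMSO, 4% EtOH, 4% castor oil, 90% water. Body weight and mortality recorded during treatment.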

[6] = Toxicity in nude SCID mouse assessed as body weight loss at 15 mg/kg, iv qd administered 4 days per week for 4 weeks; assay type: organism-based; details: in vivo; summary of the method: as §2
[7] = Ratio of Cmax in Sprague-Dawley rat to IC50 for NAMPT in human MCF7 cells; assay type: ADME, cell-based
[8] = Plasma clearance in Sprague-Dawley rat at 25 mg/kg, po measured up to 24 hrs by LC-MS analysis; assay type: ADME, organism-based
[9] = Half life in Sprague-Dawley rat at 25 mg/kg, po by LC-MS analysis; assay type: ADME, organism-based; details: in vivo
[10] = Oral bioavailability in Sprague-Dawley rat at 25 mg/kg measured up to 24 hrs by LC-MS analysis; assay type: ADME, organism-based; details: in vivo
MDA-MB-231 [11] = assay: Antitumor activity against human MDA-MB-231 cells xenografted in nude SCID mouse assessed as tumor growth inhibition at 15 mg/kg, iv qd administered 4 days per week for 4 weeks; assay type: functional; details: MDA-MB-231, iv, read-out: TGI
Summary of the method: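 Female SCID nude mice, 6 weeks old, given 1 × 10^6 MDA-MB-231 cells into the lower left mammary fat pad. At 100–300 mm3 tumours, randomised to groups of n = 5 and dosed i.v. at 15 mg/kg or vehicle 4 days a week. Volume = L × W²/2; TGI = [1 − (T − T0)/(C − C0)] × 100 from mean volumes; body weight followed.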

[12] = Plasma clearance in Sprague-Dawley rat at 5 mg/kg, iv measured up to 24 hrs by LC-MS analysis; assay type: ADME, organism-based
[13] = Cmax in Sprague-Dawley rat at 25 mg/kg, po measured up to 24 hrs by LC-MS analysis; assay type: ADME, organism-based; parameters: dose 25 mg/kg, route oral; details: in vivo
[14] = Cmax in Sprague-Dawley rat at 5 mg/kg, iv measured up to 24 hrs by LC-MS analysis; assay type: ADME, organism-based; parameters: dose 5 mg/kg, route intravenous; details: in vivo
[15] = Tmax in Sprague-Dawley rat at 5 mg/kg, iv by LC-MS analysis; assay type: ADME, organism-based; details: in vivo
[16] = AUC (0 to infinity) in Sprague-Dawley rat at 25 mg/kg, po measured up to 24 hrs by LC-MS analysis; assay type: ADME, organism-based; parameters: dose 25 mg/kg, route oral, time infinity; details: in vivo
[17] = AUC (0 to infinity) in Sprague-Dawley rat at 5 mg/kg, iv measured up to 24 hrs by LC-MS analysis; assay type: ADME, organism-based; parameters: dose 5 mg/kg, time infinity, route intravenous; details: in vivo
[18] = biological target: T1, Nicotinamide phosphoribosyltransferase; assay: Inhibition of NAMPT in human MCF7 cells assessed as decrease in NAD production after 24 hrs by NAD/NADH Glo assay; assay type: cell-based
Summary of the method: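 MCF-7 cells serum-starved over 12 h, then treated with compound or vehicle for 24 h. Washed in ice-cold PBS, lysed in 1% DTAB in 0.2 N NaOH diluted 1:1 with PBS, frozen at -80 °C.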

Structure (SMILES) | GI50 (NCI-H1975) [nM] | GI50 (U-937) [nM] | GI50 (HeLa) [nM] | GI50 (MCF7) [nM] | IC50 [1] [nM] | GI50 (MDA-MB-231 [2]) [nM] | other results
CCN(CCc1c[nH]c2ccccc12)Cc1ccc(CCCNC(=O)/C=C/c2cccnc2)cc1 | 314 | 48.3 | 200 | 41 | 873 | 76.4 | –
CC(C)N(Cc1ccccc1)Cc1ccc(CCCCCNC(=O)/C=C/c2cccnc2)cc1 | 49 | 11.1 | 40.1 | 6.37 | 82.5 | 12.6 | –
CC(C)N(CCc1c[nH]c2ccccc12)Cc1ccc(CCCCCCCNC(=O)/C=C/c2cccnc2)cc1 | 4.2 | 0.75 | 2.64 | 0.74 | 52.7 | 0.84 | –
CC(C)N(CCc1ccc(C(F)(F)F)cc1)Cc1ccc(CCCCCNC(=O)/C=C/c2cccnc2)cc1 | 9.54 | 1.57 | 8.98 | 1.6 | 362 | 2.4 | –
Cc1ccc(CCN(Cc2ccc(CCCCCNC(=O)/C=C/c3cccnc3)cc2)C(C)C)cc1 | 39.2 | 8.73 | 26.6 | 5.53 | 99.6 | 7.19 | –
CC(C)N(CCc1c[nH]c2ccccc12)Cc1ccc(CCCCCNC(=O)/C=C/c2cccnc2)cc1 | 4.2 | 0.61 | 3.23 | 0.63 | 66.9 | 0.89 | –
O=C(/C=C/c1cccnc1)NCCCc1ccc(CN(CCc2c[nH]c3ccccc23)Cc2ccccc2)cc1 | 514 | 85.2 | 379 | 101 | 1000 | 269 | –
CC(C)N(CCc1c[nH]c2ccccc12)Cc1ccc(CCCNC(=O)/C=C/c2cccnc2)cc1 | 79.7 | 24.2 | 90.7 | 22.4 | 702 | 30.5 | –
CN(CCc1c[nH]c2ccccc12)Cc1ccc(CCCNC(=O)/C=C/c2cccnc2)cc1 | 224 | 69.1 | 250 | 75.4 | 780 | 84.7 | –
CC(C)N(CCc1ccccc1)Cc1ccc(CCCCCNC(=O)/C=C/c2cccnc2)cc1 | 61.3 | 6.21 | 19.6 | 7.18 | 285 | 10.1 | –
CC(C)N(CCc1cccc(C(F)(F)F)c1)Cc1ccc(CCCCCNC(=O)/C=C/c2cccnc2)cc1 | 26.2 | 5.1 | 15.2 | 2.41 | 381 | 6.92 | –
COc1ccc(CCN(Cc2ccc(CCCCCNC(=O)/C=C/c3cccnc3)cc2)C(C)C)cc1 | 9.87 | 2.12 | 6.95 | 1.38 | 54.8 | 2.86 | –
CC(C)N(CCc1ccc(F)cc1)Cc1ccc(CCCCCNC(=O)/C=C/c2cccnc2)cc1 | 34.1 | 7.67 | 20.9 | 7.37 | 149 | 13.6 | –
CC(C)(C)OC(=O)N(CCc1c[nH]c2ccccc12)Cc1ccc(CCCNC(=O)/C=C/c2cccnc2)cc1 | 399 | 54.3 | 288 | 85.5 | 715 | 123 | –
CCCN(CCc1c[nH]c2ccccc12)Cc1ccc(CCCNC(=O)/C=C/c2cccnc2)cc1 | 109 | 28.1 | 55.7 | 23.8 | 544 | 36 | –
CC(C)N(CCc1c[nH]c2ccccc12)Cc1ccc(NCCCCCNC(=O)/C=C/c2cccnc2)cc1 | 1.61 | 0.25 | 0.5 | 0.13 | 25.3 | 0.15 | half-life [3]: 1.55 h; Tmax [4]: 2 h; Activity [5]: Non-Toxic; Activity [6]: Non-Toxic; Ratio [7]: 500; CL/F [8]: 1140 mL/min/kg; half-life [9]: 2.37 h; bioavailability [10]: 4.4%; inhibition in vivo at 15 mg/kg (MDA-MB-231 [11]): 73.8%; clearance [12]: 49 mL/min/kg; Cmax [13]: 108 ng/mL; Cmax [14]: 3790 ng/mL; Tmax [15]: 1.98 min; AUC(0-inf) [16]: 374 ng·h/mL; AUC(0-inf) [17]: 1710 ng·h/mL; IC50 [18]: 0.155 nM
CC(C)N(CCc1ccsc1)Cc1ccc(CCCCCNC(=O)/C=C/c2cccnc2)cc1 | 71.8 | 14.8 | 43.7 | 8.47 | 195 | 23.6 | –
O=C(/C=C/c1cccnc1)NCCCc1ccc(CN(CCO)CCc2c[nH]c3ccccc23)cc1 | 107 | 18.3 | 69.4 | 18.1 | 181 | 31.4 | –
Cc1[nH]c2ccccc2c1CCN(Cc1ccc(CCCCCNC(=O)/C=C/c2cccnc2)cc1)C(C)C | 13.3 | 1.58 | 7.93 | 1.67 | 120 | 3.03 | –
CC(C)N(CCc1c[nH]c2ccccc12)Cc1ccc(CNC(=O)/C=C/c2cccnc2)cc1 | 335 | 77.9 | 173 | 75.1 | 213 | 134 | –
O=C(/C=C/c1cccnc1)NCCCc1ccc(CNCCc2c[nH]c3ccccc23)cc1 | 963 | 187 | 405 | 86.9 | 1410 | 358 | –
O=C(/C=C/c1cccnc1)NCCCCC1CCN(C(=O)c2ccccc2)CC1 [DAPORINAD] | 3.95 | 0.36 | 1.34 | 0.29 | – | 0.78 | –
CC(=O)O[C@H]1C(=O)[C@@]2(C)[C@H]([C@H](OC(=O)c3ccccc3)[C@]3(O)C[C@H](OC(=O)[C@H](O)[C@@H](NC(=O)c4ccccc4)c4ccccc4)C(C)=C1C3(C)C)[C@]1(OC(C)=O)CO[C@@H]1C[C@@H]2O [PACLITAXEL] | 5.77 | 2.12 | 2.34 | 4.38 | – | 8.67 | –
